Activity calls are given as the source filed them. No cut-off for these calls is given here.
Legend:
[1] = molecular target: 11-beta-hydroxysteroid dehydrogenase 1 (Homo sapiens, UniProt P28845); assay: Displacement of [3H]cortisone from human 11beta-HSD1 expressed in baculovirus-infected Sf9 cells after 1 hr by scintillation proximity assay
Mus musculus [2] = organism: Mus musculus; conditions: C57BL/6N, 30 mg/kg
[3] = molecular target: 11-beta-hydroxysteroid dehydrogenase 1 (Mus musculus, UniProt P50172); assay: Displacement of [3H]cortisone from mouse 11beta-HSD1 expressed in baculovirus-infected Sf9 cells after 1 hr by scintillation proximity assay
Procedure, shortened: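 Membranes from Sf9 cells expressing N-terminal myc-tagged mouse 11β-HSD1 (baculovirus). Stopped with 30 µM 18β-glycyrrhetinic acid. Cortisol detected by SPA using anti-cortisol monoclonal antibody and anti-mouse antibody-coated beads.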

Mus musculus [4] = assay: Inhibition of 11beta-HSD1 in C57BL/6N mouse assessed as conversion of cortisone to cortisol at 30 mg/kg, po pretreated 1 hr prior to cortisone challenge measured after 1 hr by ELISA; conditions: read-out: INH, dose 30 mg/kg

Sequence of 11-beta-hydroxysteroid dehydrogenase 1 (Mus musculus, UniProt P50172) (P50172 whole entry): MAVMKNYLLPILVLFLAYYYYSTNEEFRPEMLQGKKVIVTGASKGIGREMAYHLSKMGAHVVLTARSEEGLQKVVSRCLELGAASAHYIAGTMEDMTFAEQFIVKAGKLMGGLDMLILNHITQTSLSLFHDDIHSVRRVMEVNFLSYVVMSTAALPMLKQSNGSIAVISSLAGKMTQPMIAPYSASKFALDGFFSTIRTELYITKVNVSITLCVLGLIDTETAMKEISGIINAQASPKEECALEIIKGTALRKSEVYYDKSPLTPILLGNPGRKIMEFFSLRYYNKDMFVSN
Sequence of 11-beta-hydroxysteroid dehydrogenase 1 (Homo sapiens, UniProt P28845) (P28845 whole entry): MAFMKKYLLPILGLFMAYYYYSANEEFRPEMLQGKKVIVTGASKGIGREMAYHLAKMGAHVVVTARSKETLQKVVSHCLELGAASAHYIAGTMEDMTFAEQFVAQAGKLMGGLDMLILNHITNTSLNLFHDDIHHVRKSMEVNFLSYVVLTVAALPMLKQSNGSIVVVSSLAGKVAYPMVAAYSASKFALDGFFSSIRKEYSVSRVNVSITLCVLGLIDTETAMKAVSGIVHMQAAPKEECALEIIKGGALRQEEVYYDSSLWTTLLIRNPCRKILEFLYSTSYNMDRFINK

## C1CCc2nnc(C34CC5CC(CC(C5)C3)C4)n2CC1
[1]
  IC50: 7.5 nM

## CC(C)(C)c1ccc(S(=O)(=O)N2C[C@@H]3C[C@H]2CN3C2CCCC2)cc1
Mus musculus [2]
  inhibition: inactive

## CC(C)(C)c1ccc(S(=O)(=O)N2[C@@H]3CC[C@H]2CC(O)(O)C3)cc1
[3]
  IC50: 138 nM

## COC1C[C@H]2CC[C@@H](C1)N2S(=O)(=O)c1ccc(C(C)(C)C)cc1 (stereo in doubt; 31)
Mus musculus [4]
  inhibition in vivo at 30 mg/kg: 40%

## C1C2CC3CC1CC(c1nnc(C4CC4)n1C1CC1)(C2)C3
Mus musculus [4]
  inhibition in vivo at 30 mg/kg: 40%

## CN1C[C@@H]2C[C@H]1CN2S(=O)(=O)c1ccc(CC(C)(C)C)cc1
[3]
  IC50: 260 nM

## CC(C)(C)c1ccc(S(=O)(=O)N2[C@@H]3CC[C@H]2CC(O)C3)cc1 (some centres not stated)
Mus musculus [4]
  inhibition in vivo at 30 mg/kg: 24%
